In ChEMBL document CHEMBL1250521, “Design, synthesis, and preliminary biological evaluation of new isoform-selective f-current blockers” (J Med Chem, 2010):

Tests used:
[1] = biological target: Potassium/sodium hyperpolarization-activated cyclic nucleotide-gated channel 1 (Mus musculus) (UniProt O88704); assay: Blockade of mouse HCN1 expressed in HEK293 cells at 5 uM at -120 f-current amplitude by patch-clamp electrophysiological assay relative to control; format: cell-based
Outline: (§1)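 Single-concentration patch-clamp screen at 5 μM on HEK293 cells stably expressing mouse HCN1 or human HCN4. f-current block normalized to control; mean ± SEM of three to five experiments.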

[2] = biological target: T1, Potassium/sodium hyperpolarization-activated cyclic nucleotide-gated channel 4 (Homo sapiens) (UniProt Q9Y3Q4); assay: Blockade of human HCN4 expressed in HEK293 cells at 5 uM at -120 f-current amplitude by patch-clamp electrophysiological assay relative to control; format: cell-based; outline: as §1
T1 sequence (whole entry): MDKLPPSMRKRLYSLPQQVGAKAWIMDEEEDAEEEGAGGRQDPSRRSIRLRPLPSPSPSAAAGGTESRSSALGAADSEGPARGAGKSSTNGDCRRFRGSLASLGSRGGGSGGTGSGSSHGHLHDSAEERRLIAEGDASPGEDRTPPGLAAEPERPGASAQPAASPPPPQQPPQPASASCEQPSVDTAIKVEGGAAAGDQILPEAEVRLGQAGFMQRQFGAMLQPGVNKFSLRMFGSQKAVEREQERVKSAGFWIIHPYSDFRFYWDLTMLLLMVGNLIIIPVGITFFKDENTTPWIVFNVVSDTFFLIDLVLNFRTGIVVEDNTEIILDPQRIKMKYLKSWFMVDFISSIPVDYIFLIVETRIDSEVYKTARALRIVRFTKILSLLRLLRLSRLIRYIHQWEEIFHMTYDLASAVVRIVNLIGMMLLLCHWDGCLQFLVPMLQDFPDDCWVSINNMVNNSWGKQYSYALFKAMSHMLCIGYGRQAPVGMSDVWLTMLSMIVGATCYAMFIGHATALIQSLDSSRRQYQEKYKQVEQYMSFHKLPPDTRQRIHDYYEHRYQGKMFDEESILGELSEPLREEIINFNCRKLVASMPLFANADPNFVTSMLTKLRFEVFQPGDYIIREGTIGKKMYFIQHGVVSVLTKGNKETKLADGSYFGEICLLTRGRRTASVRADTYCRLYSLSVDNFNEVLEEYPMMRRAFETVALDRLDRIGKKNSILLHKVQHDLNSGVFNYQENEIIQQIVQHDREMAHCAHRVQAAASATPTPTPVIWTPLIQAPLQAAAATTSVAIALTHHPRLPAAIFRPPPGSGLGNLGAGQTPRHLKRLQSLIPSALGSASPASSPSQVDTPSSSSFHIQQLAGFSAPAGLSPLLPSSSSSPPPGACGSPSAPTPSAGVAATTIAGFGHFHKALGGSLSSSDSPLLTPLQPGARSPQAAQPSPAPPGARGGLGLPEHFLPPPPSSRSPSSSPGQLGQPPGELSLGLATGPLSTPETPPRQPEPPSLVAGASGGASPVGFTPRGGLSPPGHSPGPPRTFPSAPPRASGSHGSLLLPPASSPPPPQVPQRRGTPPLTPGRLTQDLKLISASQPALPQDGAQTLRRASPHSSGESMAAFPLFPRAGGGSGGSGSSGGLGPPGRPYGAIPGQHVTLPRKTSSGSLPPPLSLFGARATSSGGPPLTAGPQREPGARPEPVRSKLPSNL

[3] = biological target: T2, Potassium/sodium hyperpolarization-activated cyclic nucleotide-gated channel 4 (Homo sapiens, UniProt Q9Y3Q4); assay: Blockade of human HCN4 expressed in HEK293 cells at -120 f-current amplitude by patch-clamp electrophysiological assay; format: cell-based
T2 sequence (Q9Y3Q4 whole entry): T1 sequence (whole entry)
Outline: (§2)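 HEK293 cells stably transfected with mouse HCN1, mouse HCN2 or human HCN4. Patch-clamp recordings of hyperpolarization-activated f-current at varied concentrations to derive EC50.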

[4] = biological target: T3, Potassium/sodium hyperpolarization-activated cyclic nucleotide-gated channel 2 (Mus musculus, UniProt O88703); assay: Blockade of mouse HCN2 expressed in HEK293 cells at -120 f-current amplitude by patch-clamp electrophysiological assay; format: cell-based; outline: as §2
T3 sequence (O88703 whole entry): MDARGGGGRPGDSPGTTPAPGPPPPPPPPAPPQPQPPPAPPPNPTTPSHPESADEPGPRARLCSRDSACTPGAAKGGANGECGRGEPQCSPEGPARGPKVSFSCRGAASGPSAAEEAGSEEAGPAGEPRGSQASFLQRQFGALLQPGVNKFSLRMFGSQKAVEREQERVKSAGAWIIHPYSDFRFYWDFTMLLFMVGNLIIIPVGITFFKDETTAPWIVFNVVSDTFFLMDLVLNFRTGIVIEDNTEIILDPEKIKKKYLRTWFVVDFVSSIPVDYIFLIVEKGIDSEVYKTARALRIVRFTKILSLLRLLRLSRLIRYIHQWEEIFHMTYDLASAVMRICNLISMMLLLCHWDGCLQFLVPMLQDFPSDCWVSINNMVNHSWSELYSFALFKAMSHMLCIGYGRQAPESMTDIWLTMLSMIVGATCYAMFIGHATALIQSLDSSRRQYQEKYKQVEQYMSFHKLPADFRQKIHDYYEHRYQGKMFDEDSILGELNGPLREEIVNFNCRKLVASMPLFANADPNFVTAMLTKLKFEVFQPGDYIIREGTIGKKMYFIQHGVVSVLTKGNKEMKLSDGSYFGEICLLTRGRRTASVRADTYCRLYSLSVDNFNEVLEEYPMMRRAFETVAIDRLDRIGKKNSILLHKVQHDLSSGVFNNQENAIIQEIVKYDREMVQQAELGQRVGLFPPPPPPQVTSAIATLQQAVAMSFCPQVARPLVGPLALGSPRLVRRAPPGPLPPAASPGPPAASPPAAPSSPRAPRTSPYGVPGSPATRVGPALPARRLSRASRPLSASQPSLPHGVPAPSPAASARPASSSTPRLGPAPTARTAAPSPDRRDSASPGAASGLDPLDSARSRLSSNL

[5] = biological target: Potassium/sodium hyperpolarization-activated cyclic nucleotide-gated channel 1 (Mus musculus, UniProt O88704); assay: Blockade of mouse HCN1 expressed in HEK293 cells at -120 f-current amplitude by patch-clamp electrophysiological assay; format: cell-based; outline: as §2
[6] = Blockade of HCN in guinea pig spontaneously beating atria assessed as reduction of heart rate measured for 15 mins; format: tissue-based, Cavia porcellus
Outline: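 Isolated spontaneously beating guinea pig atria; cumulative concentrations 10-9-10-4 M applied, decrease in atrial rate recorded. EC50 obtained by fitting the concentration-effect curve to the Hill equation; mean ± SEM of three to four experiments.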

[7] = Selectivity ratio of EC50 for mouse HCN1 to EC50 for human HCN4
Outline: (§3)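 Selectivity expressed as the ratio of EC50 values from patch-clamp on stably transfected HEK293 cells expressing mouse HCN1, mouse HCN2 or human HCN4.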

[8] = species: Mus musculus; assay: Selectivity ratio of EC50 for mouse HCN1 to EC50 for mouse HCN2; outline: as §3
[9] = Selectivity ratio of EC50 for mouse HCN2 to EC50 for human HCN4; outline: as §3
[10] = species: Mus musculus; assay: Selectivity ratio of EC50 for mouse HCN2 to EC50 for mouse HCN1; outline: as §3

Chain of Potassium/sodium hyperpolarization-activated cyclic nucleotide-gated channel 1 (Mus musculus) (O88704 whole entry): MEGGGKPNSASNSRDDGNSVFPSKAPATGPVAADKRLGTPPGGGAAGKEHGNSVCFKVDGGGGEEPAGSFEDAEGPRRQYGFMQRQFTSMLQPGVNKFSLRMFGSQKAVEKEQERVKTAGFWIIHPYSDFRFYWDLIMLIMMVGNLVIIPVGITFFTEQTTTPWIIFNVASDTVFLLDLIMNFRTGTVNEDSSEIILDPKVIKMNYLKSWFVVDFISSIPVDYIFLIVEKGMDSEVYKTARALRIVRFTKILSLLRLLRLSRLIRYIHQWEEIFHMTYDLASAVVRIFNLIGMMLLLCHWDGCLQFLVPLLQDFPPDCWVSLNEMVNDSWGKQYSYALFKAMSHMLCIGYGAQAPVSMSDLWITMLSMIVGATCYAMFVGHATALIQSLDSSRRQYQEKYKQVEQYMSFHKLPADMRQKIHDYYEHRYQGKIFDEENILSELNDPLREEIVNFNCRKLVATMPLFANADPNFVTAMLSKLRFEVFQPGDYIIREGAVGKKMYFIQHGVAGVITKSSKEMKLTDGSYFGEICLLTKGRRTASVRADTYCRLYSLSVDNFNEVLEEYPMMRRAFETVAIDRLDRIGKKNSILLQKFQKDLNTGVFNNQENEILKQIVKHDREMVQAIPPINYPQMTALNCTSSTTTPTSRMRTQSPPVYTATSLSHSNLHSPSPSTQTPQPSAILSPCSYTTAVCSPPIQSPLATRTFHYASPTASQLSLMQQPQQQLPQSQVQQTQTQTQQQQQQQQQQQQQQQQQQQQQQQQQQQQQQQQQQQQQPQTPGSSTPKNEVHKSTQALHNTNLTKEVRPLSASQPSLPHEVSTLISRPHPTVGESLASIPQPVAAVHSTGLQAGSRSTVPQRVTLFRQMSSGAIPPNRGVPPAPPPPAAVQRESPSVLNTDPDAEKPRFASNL
Chain of Potassium/sodium hyperpolarization-activated cyclic nucleotide-gated channel 1 (O88704 whole entry): as above

| Structure (SMILES) | residual activity [1] [%] | residual activity [2] [%] | EC50 [3] [µM] | EC50 [4] [µM] | EC50 [5] [µM] | EC50 [6] [µM] | Selectivity ratio [7] | Selectivity ratio [8] | Selectivity ratio [9] | Selectivity ratio [10] |
| --- | --- | --- | --- | --- | --- | --- | --- | --- | --- | --- |
| COc1ccc([C@@H](C)CN(C/C=C/CN2C=Cc3cc(OC)c(OC)cc3CC2=O)C/C=C/CN2C=Cc3cc(OC)c(OC)cc3CC2=O)cc1OC | 60 | 73 | – | – | – | – | – | – | – | – |
| COc1ccc([C@H](C)CN(C)C/C=C\CN2C=Cc3cc(OC)c(OC)cc3CC2=O)cc1OC | 76 | 91 | 31.6 | 25.5 | 31.3 | – | – | – | – | – |
| COc1ccc(CCN(C)C/C=C\CN2C=Cc3cc(OC)c(OC)cc3CC2=O)cc1OC | 53 | 59 | 7.14 | 24.6 | 5.6 | 15.8 | – | – | – | – |
| COc1ccc([C@H](C)CN(C/C=C/CN2C=Cc3cc(OC)c(OC)cc3CC2=O)C/C=C/CN2C=Cc3cc(OC)c(OC)cc3CC2=O)cc1OC | 93 | 83 | – | – | – | – | – | – | – | – |
| COc1ccc(CCN(C)C/C=C/CN2C=Cc3cc(OC)c(OC)cc3CC2=O)cc1OC | 35 | 53 | 7.23 | 17.2 | 2.31 | 11.3 | – | – | – | – |
| COc1ccc([C@@H](C)CN(C/C=C\CN2C=Cc3cc(OC)c(OC)cc3CC2=O)C/C=C\CN2C=Cc3cc(OC)c(OC)cc3CC2=O)cc1OC | 27 | 93 | 104 | 18.3 | 0.6 | 113 | 170 | 30 | – | – |
| COc1ccc(CCN(C/C=C\CN2C=Cc3cc(OC)c(OC)cc3CC2=O)C/C=C\CN2C=Cc3cc(OC)c(OC)cc3CC2=O)cc1OC | 82 | 75 | 70.7 | 147 | 107 | – | – | – | – | – |
| COc1ccc([C@H](C)CN(C/C=C\CN2C=Cc3cc(OC)c(OC)cc3CC2=O)C/C=C\CN2C=Cc3cc(OC)c(OC)cc3CC2=O)cc1OC | 76 | 92 | 136 | 50.1 | 17.9 | – | – | – | – | – |
| COc1cc2c(cc1OC)CC(=O)N(CCCN(C)C[C@H]1Cc3cc(OC)c(OC)cc31)CC2 [IVABRADINE] | 47 | 49 | 4.28 | 4.52 | 4.5 | – | – | – | – | – |
| COc1ccc([C@@H](C)CN(C)C/C=C/CN2C=Cc3cc(OC)c(OC)cc3CC2=O)cc1OC | 85 | 72 | – | – | – | – | – | – | – | – |
| COc1ccc([C@H](C)CN(C)C/C=C/CN2C=Cc3cc(OC)c(OC)cc3CC2=O)cc1OC | 85 | 71 | – | – | – | – | – | – | – | – |
| COc1ccc([C@@H](C)CN(C)C/C=C\CN2C=Cc3cc(OC)c(OC)cc3CC2=O)cc1OC | 63 | 83 | 24.9 | 2.3 | 9.41 | 7.1 | – | – | 10 | 4 |
| COc1ccc(CCN(C)CCCN2CCc3cc(OC)c(OC)cc3CC2=O)cc1OC [ZATEBRADINE] | – | – | 8.57 | 5.45 | 16.8 | 13.4 | – | – | – | – |
